Compound activity (PubChem BioAssay)
KCNQ1 block: inhibitors of human KCNQ1 potassium channel | CHO-K1 KCNQ1, FluxOR thallium flux fluorescence; active compounds read high | B-score at 10 µM | 310,000 compounds, 1.3% hits | AID 2642;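 active = compounds whose thallium flux B-score, printed positive for inhibition, exceeds three library SD while starting fluorescence stays within three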;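 note: channel opened by potassium depolarization with thallium stimulus after 20 min compound exposure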
Kir21 inh: blocks the mouse Kir2.1 inward-rectifier potassium channel; 310,000 compounds, 0.85% hits; B-score at 10 µM; HEK293-Kir2.1, FluxOR thallium flux fluorescence; active compounds read low;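 active = fluorescence ratio B-score at or below minus 3 SD of library scores, with starting-brightness B-score within 2 SD, cut at about -4.2 in these data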;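 note: channel flux triggered by added potassium and thallium sulfate stimulus; B-score of peak minus minimum fluorescence over baseline after thallium stimulus; more negative B-score means stronger Kir2.1 block with less thallium influx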
KCNQ1 act: human KCNQ1 channel potentiation or activation; P51787; CHO-K1 KCNQ1, thallium flux FluxOR fluorescence; active compounds read high; B-score at 10 µM; 310,000 compounds, 0.35% hits;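 active = fluorescence ratio B-score, a plate-corrected score, at least three library SD, with initial intensity B-score within 5 SD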
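Test system: CHO-K1 cells stably expressing KCNQ1 / Medium: assay buffer / Also added: depolarizing K+/Tl+ stimulus, K2SO4 and Tl2SO4 each 12.5 mM in 5x stock / Incubation: 90 min dye loading and 20 min compound exposure, both at room temperature / Signal: thallium influx via FluxOR fluorescence, kinetic imaging / Evaluation: B score of baseline-normalized fluorescence ratio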
KCNK3 inh: human KCNK3 channel inhibition, primary screen. O14649. CHO-KCNK3 thallium flux, FluxOR fluorescence; active compounds read low. B-score at 10 µM. 340,000 compounds, 0.84% hits;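 active = B-score under library mean minus 4 SD, starting fluorescence ratio at most library mean plus 5 SD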;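 note: more negative B-score means stronger inhibition of thallium flux through KCNK3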
Target sequence (O14649 whole entry, looked up): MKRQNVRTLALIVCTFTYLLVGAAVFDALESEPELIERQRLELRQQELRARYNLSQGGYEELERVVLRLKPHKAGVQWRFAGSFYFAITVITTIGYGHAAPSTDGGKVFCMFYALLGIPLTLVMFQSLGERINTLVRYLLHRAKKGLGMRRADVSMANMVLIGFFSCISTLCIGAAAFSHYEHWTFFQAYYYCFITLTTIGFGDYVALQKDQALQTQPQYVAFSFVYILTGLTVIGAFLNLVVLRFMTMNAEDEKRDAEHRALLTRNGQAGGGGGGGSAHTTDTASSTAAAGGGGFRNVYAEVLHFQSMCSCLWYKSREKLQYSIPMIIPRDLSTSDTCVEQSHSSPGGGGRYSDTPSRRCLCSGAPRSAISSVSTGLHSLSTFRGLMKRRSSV
hERG protect: hERG (human) protection from proarrhythmic block. AID 1511. 310,000 compounds, 0.51% hits. activation (rescue from dofetilide block), less the hit threshold, % at 10 µM. CHO-hERG, FluxOR thallium flux, dofetilide IC70 present;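 active = activation above the mean of controls blocked by dofetilide plus 5 SD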;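 note: thallium influx through hERG after potassium depolarization seen as dye fluorescence rise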
KCNK9 inh: human KCNK9 channel inhibition | B-score at 10 µM | HEK293 KCNK9, FluxOR thallium flux fluorescence; active compounds read low | AID 488922 | Q9NPC2 | 310,000 compounds, 1.2% hits;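 active = ratio B-score over 3 SD below the library mean, with starting fluorescence within 5 SD of its mean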;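 note: negative B-score means less thallium flux so channel inhibition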
KCNK3 confirm: human KCNK3 channel inhibition, confirmation assay. shares compounds with KCNK3 inh. CHO-KCNK3 thallium flux, FluxOR fluorescence; 0% buffer, 100% carvedilol maximal block. ratio percent of control, % at 10 µM. 2,400 compounds, 99% hits. AID 651638;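 active = ratio percent of control, averaged over triplicates, above buffer control mean plus 5 SD, cut at about 64% in these data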;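 note: ratio is the fluorescence rise from min to max over baseline after thallium stimulus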
KCNK3 noninduced: KCNK3 inhibitor counter-screen hit in non-induced cells; shares compounds with KCNK3 inh; non-induced KCNK3 parental cells, FluxOR thallium flux; active compounds read low; thallium flux ratio (lower = more inhibition) at 10 µM; 2,400 compounds, 40% hits;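 active = thallium flux ratio, averaged over three wells, more than 5 SD below the buffer control mean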;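 note: host cells are CHO cells without KCNK3 induction; ratio is peak minus trough fluorescence over baseline then normalized to buffer controls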
Numbers without * were called inactive; i = inactive; . = not tested or not shown. Shown are actives, neighbours in structure and some others; about 3.8% of the full set was active somewhere.

SMILES | KCNQ1 block | Kir21 inh | KCNQ1 act | KCNK3 inh | hERG protect | KCNK9 inh | KCNK3 confirm | KCNK3 noninduced
COc1ccc(Nc2nnc(-c3ccc(O)cc3)c3ccccc23)cc1 | i | -0.02 | i | -8.9* | -14 | i | 98* | i
O=C(NS(=O)(=O)Nc1ccccc1)C1=C(N2CCCC2)COC1=O | . | . | . | i | . | . | . | .
CCCCc1nn(-c2cc(Cl)ccc2OC)c2c1C(=O)CC(C)(C)C2 | i | -0.85 | i | -10* | -4 | i | 92* | i
Brc1ccc(C2Nc3cccc4cccc(c34)N2)s1 | . | . | . | i | . | . | . | .
CCC(=O)c1ccc(OCC(=O)Nc2cccc(S(=O)(=O)N(C)c3ccccc3)c2)cc1 | . | . | . | i | . | . | . | .
O=C(Nc1cc(Cl)ccc1N1CCCCC1)c1cccs1 | i | -0.95 | i | -14* | -2 | -7.3* | 128* | 0.12*
COC(=O)N/N=C/c1cc(N=Nc2ccccc2)ccc1O | i | 0.58 | i | -11* | -22 | -7.2* | 109* | 0.15*
Nc1ccc(Oc2ccc3nc(-c4ccccc4)c(-c4ccccc4)nc3c2)cc1 | i | -0.95 | i | i | -10 | i | . | .
C/C(=N\NC(=O)c1nn(C)c(C)c1Br)c1ccc(NC(=O)c2ccc(C)s2)cc1 | i | 0.04 | i | -8.8* | -6 | i | 101* | i
COC(=O)c1sccc1NC(=O)c1ccc(C(C)C)cc1 | i | -1.8 | i | -11* | -10 | i | 100* | i
CCN(CC)S(=O)(=O)c1ccc(NC(=O)c2cccs2)cc1 | i | -0.14 | i | -10* | -14 | i | 83* | i
Cc1cc(C)cc(NC(=O)NCc2c(-c3ccccc3)noc2C)c1 | i | 0.15 | i | i | -10 | i | . | .
O=C1OC(c2cccs2)=N/C1=C\c1ccc(-c2ccccc2Cl)o1 | i | -2.9 | i | i | -21 | -7.9* | 141* | 0.11*
Cc1sc2ncnc(N3CCC(C(=O)Nc4ccc(OC(F)F)c(Cl)c4)CC3)c2c1C | . | . | . | -13* | . | . | 142* | 0.14*
O=C(CC(O)c1ccccc1)Nc1ccccn1 (stereo not given) | . | . | . | i | . | . | . | .
CC(Oc1ccc(F)cc1)C(=O)Nc1sc2c(c1C(=O)NCc1cccnc1)CCCC2 (stereo not given) | i | -0.1 | i | -8.9* | -10 | i | 113* | i
Cc1oc(-c2ccccc2)nc1C(=O)Nc1nccs1 | i | -2.8 | i | i | -13 | i | . | .
Cn1cc([N+](=O)[O-])c(C(=O)Nc2cc(Oc3cccnc3)cc([N+](=O)[O-])c2)n1 | i | -0.45 | i | . | -8 | i | . | .
C=CCn1c(SCC(=O)N2CC(=O)Nc3ccccc32)nc2scc(-c3cccs3)c2c1=O | i | 1.9 | i | -13* | -15 | -7.4* | 110* | i
Cc1ccc(S(=O)(=O)c2c(CO)c(-c3ccccc3)nn2C)cc1 | i | -0.34 | i | i | -13 | i | . | .
CCOC(=O)C1CCN(C(=O)Nc2cc(Cl)cc(Cl)c2)CC1 | i | -0.91 | i | -9.9* | -3 | i | 111* | i
CCOC(=O)c1cnc(-n2nc(C)cc2C)nc1NC1CCCC1 | i | -0.06 | i | -9.4* | -30 | i | 131* | 0.11*
COc1ccc(N2CCN(C(=O)c3cc(=O)c4cc(C)c(C)cc4o3)CC2)cc1 | i | 0.41 | i | i | -8 | i | . | .
Cc1cc(=O)oc2cc(NC(=O)COc3ccccc3[N+](=O)[O-])ccc12 | . | . | . | i | . | . | . | .
CCCn1nc([N+](=O)[O-])c(C(C#N)c2nc3ccccc3s2)c(Cl)c1=O (stereo not given) | 14* | -3.1 | i | -8.8* | -23 | i | 133* | 0.11*
SMILES | KCNQ1 block | Kir21 inh | KCNQ1 act | KCNK3 inh | hERG protect | KCNK9 inh | KCNK3 confirm | KCNK3 noninduced
Cc1cc(N/N=C/c2ccccc2)nc(NCc2ccccc2)n1 | i | 0.65 | i | i | -4 | i | . | .
CC1CCN(c2nc(-c3cccnc3)nc3scc(-c4ccccc4)c23)CC1 | i | -0.47 | i | i | -10 | i | . | .
CCCNC(=O)c1c(N)n(-c2cc(OC)cc(OC)c2)c2nc3ccccc3nc12 | i | 1.9 | i | -9.2* | -9 | i | 125* | i
COc1ccc(C(NCC(=O)NC(C)c2ccc(Cl)cc2)c2ccccc2)cc1 (stereo not given) | i | 0.01 | i | -9.5* | -1 | i | 126* | 0.12*
Cc1ccc(NC(=S)N(CCN2CCOCC2)Cc2cc3cc4c(cc3[nH]c2=O)OCO4)cc1 | i | 0.02 | i | -11* | -12 | i | 92* | i
CC1CCC2(CC1)NC(=O)N(CC(=O)Nc1cccnc1Cl)C2=O (stereo not given) | . | . | . | i | . | . | . | .
COc1c(C)cc(Br)cc1C(=O)Nc1ccc(Cc2ccncc2)cc1 | i | 0.07 | i | -9.7* | -21 | i | 117* | i
COc1ccc(OC)c(C(=O)COC(=O)c2cc(C)oc2C)c1 | i | 1.5 | i | -10* | -14 | i | 119* | i
Cc1nn(-c2ccccn2)c2c1C(c1ccsc1)C1=C(CCCC1=O)N2 (stereo not given) | i | -0.01 | i | i | -5 | i | . | .
Cc1ccc(C)c(CSCC(=O)NCc2cccs2)c1 | i | -2.2 | i | -11* | -3 | i | 84* | i
Fc1ccc(C(c2nnnn2Cc2cccs2)N2CCN(c3ccccc3)CC2)cc1 (stereo not given) | i | 0.57 | i | -10* | -11 | -7.4* | 102* | i
O=C(NCCC1CCCCN1S(=O)(=O)c1cccs1)C(=O)Nc1cccc(F)c1 (stereo not given) | i | -0.03 | i | i | -11 | i | . | .
Cc1ccsc1C(=O)OCC(=O)NCc1ccccc1 | . | . | . | i | . | . | . | .
CCCCOC(=O)Nc1cc(C)c(Cl)cc1OC | i | -0.51 | i | i | 1 | i | . | .
O=C1NC(=Nc2ccccc2)S/C1=C/c1cccnc1 | i | 0.63 | i | -11* | -8 | i | 90* | i
